Assay results reported in ChEMBL document CHEMBL3865787, “Combinatorial synthesis, in silico, molecular and biochemical studies of tetrazole-derived organic selenides with increased selectivity against hepatocellular carcinoma” (Eur J Med Chem, 2016).
Calls of active or inactive are those of the source. The rule behind the calls is not given here.

Columns and labels:
[1] = Cytotoxicity against human MCF7 cells assessed as reduction in cell viability after 48 hrs by MTT assay; format: functional, cell-based; settings: MCF7, 48 h
Outline: (§1)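 Cells were grown in DMEM with 10% calf serum and seeded at 50,000 cells/mL. They grew 2 days at 37 °C, 10% CO2, then took serial compound dilutions for 48 h. MTT (final 0.5 mg/mL) ran 2 h; formazan was washed, dissolved in DMSO and read at 590 nm. IC50 was taken from dose-response curves as the mean of two parallel experiments. 5-FU was the positive control. TI = IC50 WI-38/IC50 HepG2.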

[2] = Cytotoxicity against human HepG2 cells assessed as reduction in cell viability after 48 hrs by MTT assay; format: functional, cell-based; settings: HepG2, 48 h; outline: as §1
[3] = Cytotoxicity against human WI38 cells assessed as reduction in cell viability after 48 hrs by MTT assay; format: toxicity, cell-based, WI-38; outline: as §1
[4] = Therapeutic index, ratio of IC50 for human WI38 cells to IC50 for human HepG2 cells; format: cell-based; settings: WI38 cells and HepG2 cells, read-out: Ratio IC50; outline: as §1
[5] = Upregulation of caspase-8 expression in human HepG2 cells at IC50 after 48 hrs by ELISA; format: functional, cell-based
Outline: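 Cells were trypsinized and lysed by liquid-nitrogen freeze–thaw. Lysates were incubated with HRP-conjugated anti-caspase-8 antibody for 30 min at 37 °C, with ELISA read-out at 450 nm. Levels were compared against untreated cells; mean ± SD, ANOVA with LSD/Dunnett post hoc.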

[6] = Downregulation of Ki67 expression in human HepG2 cells at IC50 after 48 hrs by ELISA; format: functional, cell-based
Outline: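 They were detached with trypsin and lysed by four rounds of ultrasonication before Ki-67 measurement. Comparison was with untreated cells; mean ± SD, ANOVA with LSD/Dunnett post hoc.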

[7] = Downregulation of Bcl2 expression in human HepG2 cells at IC50 after 48 hrs by ELISA; format: functional, cell-based
Outline: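 For ELISA, lysates had biotin conjugate 2 h at 25 °C, then streptavidin-HRP 1 h at 25 °C, read at 450 nm. Comparison was with untreated cells; mean ± SD, ANOVA with LSD/Dunnett post hoc.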

[8] = Antioxidant activity assessed as DPPH radical scavenging activity at 1 uM after 30 mins in absence of light by spectrophotometric analysis; format: functional
Outline: (§2)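 Compounds were dissolved in methanol at 1 µM, and 200 µL was added to 0.4 mL of 0.1 mM DPPH in methanol. Mixtures stood 30 min in the dark and were read at 517 nm against a blank (no DPPH). The negative control used methanol in place of compound. I% = (Ablank − Asample)/Ablank × 100. Ascorbic acid was the reference. Means of 3 replicates.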

[9] = Antioxidant activity assessed as DPPH radical scavenging activity at 1 uM after 30 mins in absence of light by spectrophotometric analysis relative to ascorbic acid; format: functional; outline: as §2
[10] = Pro-oxidant activity as bleomycin-Fe2+ induced calf thymus DNA damage measured as absorbance at 2 mM after 1 hr by thiobarbituric acid-based assay; format: ADME; set-up: unit not given here; settings: cattle, 2000 µM
Outline: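 The mix held calf thymus DNA 0.5 mg/mL, bleomycin sulfate 0.05 mg/mL, MgCl2 5 mM, FeCl3 50 mM and sample 2 mM. Ascorbic acid was the positive control. Capped tubes were heated at 80 °C for 30 min, ice-cooled, shaken and centrifuged. DNA damage was read as the increase in absorbance at 532 nm. Means of 3 replicates.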

[11] = Glutathione peroxidase-like activity assessed as decrease in H2O2 reduction at 41 uM preincubated with compound followed by H2O2 addition after 3 mins by spectrophotometry based NADPH-reductase coupled assay
Outline: (§3)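 Buffer: 50 mM phosphate with 0.1% Triton X-100, plus NADPH reagent (24 µmol glutathione, 12 U glutathione reductase, 4.8 µmol NADPH). Compound was at 41 µM and the reaction was started with 0.8 mM H2O2. A340 was followed for 3 min, giving ΔA/min. Rates were corrected for background H2O2/GSH reaction, and for compound absorbance where colored. Ebselen (41 µM) served as reference.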

[12] = Glutathione peroxidase-like activity assessed as decrease in H2O2 reduction at 41 uM preincubated with compound followed by H2O2 addition after 3 mins by spectrophotometry based NADPH-reductase coupled assay relative to ebselen; outline: as §3

| SMILES | IC50 [1] [µM] | IC50 [2] [µM] | IC50 at 48 h [3] [µM] | selectivity ratio [4] | Activity [5] | Activity [6] | Activity [7] | Activity [8] [%] | fold change (FC) [9] | Activity [10] | Activity [11] | fold change (FC) [12] |
| --- | --- | --- | --- | --- | --- | --- | --- | --- | --- | --- | --- | --- |
| CC(C)C(Nc1ccc([Se][Se]c2ccc(NC(c3nnnn3Cc3ccccc3)C(C)C)cc2)cc1)c1nnnn1Cc1ccccc1 (centres undefined) | ≥ 100 | 10 | ≥ 100 | > 10 | Active | Active | Active | 20.5 | 0.2 | 92 | – | – |
| COc1ccc(-n2nnnc2C(Nc2ccc([Se][Se]c3ccc(NC(c4nnnn4-c4ccc(OC)cc4)C(C)C)cc3)cc2)C(C)C)cc1 (centres undefined) | ≥ 100 | ≥ 100 | ≥ 100 | – | – | – | – | 30.5 | 0.3 | 77 | – | – |
| CC(C)C(Nc1ccc([Se][Se]c2ccc(NC(c3nnnn3C(C)(C)C)C(C)C)cc2)cc1)c1nnnn1C(C)(C)C (centres undefined) | ≥ 100 | 37 | ≥ 100 | > 3 | – | – | – | 38.6 | 0.4 | 67 | – | – |
| CC(C)C(Nc1ccc([Se][Se]c2ccc(NC(c3nnnn3C3CCCCC3)C(C)C)cc2)cc1)c1nnnn1C1CCCCC1 (centres undefined) | 52 | ≥ 100 | 43 | – | – | – | – | 22.9 | 0.2 | 99 | – | – |
| CC(C)(C)n1nnnc1C(Nc1ccc([Se][Se]c2ccc(NC(c3ccco3)c3nnnn3C(C)(C)C)cc2)cc1)c1ccco1 (centres undefined) | 14 | 51 | 11 | – | – | – | – | 24 | 0.3 | 108 | Active | < 5 |
| CC1=C([Se]c2ccc(NC(c3ccco3)c3nnnn3C(C)(C)C)cc2)C(=O)c2ccccc2C1=O (centres undefined) | ≥ 100 | 9 | 5 | 0.6 | Active | Active | Active | 95.3 | 1 | 138 | – | – |
| COC(CC(OC)OC)Cn1nnnc1C(Nc1ccc([Se][Se]c2ccc(NC(c3nnnn3CC(CC(OC)OC)OC)C(C)C)cc2)cc1)C(C)C (centres undefined) | ≥ 100 | 47 | ≥ 100 | > 2 | – | – | – | 26.3 | 0.3 | 94 | Active | – |
| c1cc([Se][Se]c2ccc(NCc3nnnn3C3CCCCC3)cc2)ccc1NCc1nnnn1C1CCCCC1 | ≥ 100 | ≥ 100 | 68 | – | – | – | – | 19.4 | 0.2 | 96 | Active | – |
| c1coc(C(Nc2ccc([Se][Se]c3ccc(NC(c4ccco4)c4nnnn4C4CCCCC4)cc3)cc2)c2nnnn2C2CCCCC2)c1 (centres undefined) | ≥ 100 | 36 | 83 | 2 | – | – | – | 49.5 | 0.5 | 222 | Active | < 5 |
| CC1=C([Se]c2ccc(NCc3nnnn3C(C)(C)C)cc2)C(=O)c2ccccc2C1=O | 42 | 33 | 48 | 1.5 | – | – | – | 69 | 0.8 | 103 | – | – |
| Cc1ccc(C(Nc2ccc([Se][Se]c3ccc(NC(c4ccc(C)cc4)c4nnnn4C(C)(C)C)cc3)cc2)c2nnnn2C(C)(C)C)cc1 (centres undefined) | 62 | 46 | 41 | – | – | – | – | 30.4 | 0.3 | 98 | – | – |
| COc1ccc(Cn2nnnc2C(Nc2ccc([Se][Se]c3ccc(NC(c4ccco4)c4nnnn4Cc4ccc(OC)cc4OC)cc3)cc2)c2ccco2)c(OC)c1 (centres undefined) | ≥ 100 | ≥ 100 | 88 | – | – | – | – | 18.8 | 0.2 | 81 | Active | – |
| CC(C)(C)n1nnnc1CNc1ccc([Se][Se]c2ccc(NCc3nnnn3C(C)(C)C)cc2)cc1 | 28 | 44 | 21 | – | – | – | – | 44.3 | 0.5 | 93 | Active | – |
| COc1ccc(Cn2nnnc2C(Nc2ccc([Se][Se]c3ccc(NC(c4nnnn4Cc4ccc(OC)cc4OC)C(C)C)cc3)cc2)C(C)C)c(OC)c1 (centres undefined) | 70 | 2 | 64 | 32 | – | – | – | 31.8 | 0.3 | 81 | Active | < 5 |
| CC(=O)N(c1ccc([Se]C2=CC(=O)c3ccccc3C2=O)cc1)C(C(=O)NC(C)(C)C)c1ccc(C)cc1 (centres undefined) | 34 | 53 | 29 | > 0.5 | Active | Active | Active | – | – | – | – | – |
| O=c1[nH]cc(F)c(=O)[nH]1 [FLUOROURACIL] | 3 | 8 | 4 | 0.5 | – | – | – | – | – | – | – | – |
| Cc1ccc(C(Nc2ccc([Se][Se]c3ccc(NC(c4ccc(C)cc4)c4nnnn4C4CCCCC4)cc3)cc2)c2nnnn2C2CCCCC2)cc1 (centres undefined) | 78 | ≥ 100 | 56 | – | – | – | – | 22.9 | 0.3 | 79 | – | – |
| O=C1O[C@H]([C@@H](O)CO)C(O)=C1O [ASCORBIC ACID] | – | – | – | – | – | – | – | 96.5 | – | 310 | – | – |
| COc1ccc(Cn2nnnc2C(Nc2ccc([Se][Se]c3ccc(NC(c4ccc(C)cc4)c4nnnn4Cc4ccc(OC)cc4OC)cc3)cc2)c2ccc(C)cc2)c(OC)c1 (centres undefined) | ≥ 100 | ≥ 100 | ≥ 100 | – | – | – | – | 22.1 | 0.2 | 130 | Active | < 5 |
